Results as given in ChEMBL document CHEMBL1275301, “Antihypertensive activity of newer 1,4-dihydro-5-pyrimidine carboxamides: synthesis and pharmacological evaluation” (2010).
The source made the active and inactive calls. No cut-off for these calls is given here.

What was measured:
Rattus norvegicus [1] = test: Antihypertensive activity against DOCA-salt induced hypertension in albino rat assessed as reduction in systolic blood pressure at 10 mg/kg, po up to 360 mins by tail-cuff method; format: functional, organism-based; parameters: dose 10 mg/kg; settings: Artery
In short: (§1)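 Rats given DOCA 20 mg/kg s.c. twice weekly in olive oil for 4 weeks, with 1% w/v NaCl as drinking water, reaching systolic 160–180 mm Hg. Rats were trained in restrainer and tail-cuff sessions. Compounds in 0.5% CMC were dosed at 10 mg/kg by oral feeding needle, with vehicle and nifedipine groups. BP was read before dosing and after, with the tail warmed at 37 °C for 2–5 min. Each compound was run three times in one week and readings averaged.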

Rattus norvegicus [2] = test: Antihypertensive activity against DOCA-salt induced hypertension in albino rat assessed as reduction in systolic blood pressure at 10 mg/kg, po after 900 mins by tail-cuff method; format: functional; settings: Artery, 15 h; in short: as §1
Rattus norvegicus [3] = test: Antihypertensive activity against DOCA-salt induced hypertension in albino rat assessed as reduction in systolic blood pressure at 10 mg/kg, po after 720 mins by tail-cuff method; format: functional; settings: Artery, 12 h; in short: as §1
Rattus norvegicus [4] = test: Antihypertensive activity against DOCA-salt induced hypertension in albino rat assessed as reduction in systolic blood pressure at 10 mg/kg, po after 600 mins by tail-cuff method; format: functional; settings: Artery, 10 h; in short: as §1
Rattus norvegicus [5] = test: Antihypertensive activity against DOCA-salt induced hypertension in albino rat assessed as reduction in systolic blood pressure at 10 mg/kg, po after 360 mins by tail-cuff method; format: functional; settings: Artery, 6 h; in short: as §1
Rattus norvegicus [6] = test: Antihypertensive activity against DOCA-salt induced hypertension in albino rat assessed as reduction in systolic blood pressure at 10 mg/kg, po after 300 mins by tail-cuff method; format: functional; settings: Artery, 5 h; in short: as §1
Rattus norvegicus [7] = test: Antihypertensive activity against DOCA-salt induced hypertension in albino rat assessed as reduction in systolic blood pressure at 10 mg/kg, po after 240 mins by tail-cuff method; format: functional; settings: Artery, 4 h; in short: as §1
Rattus norvegicus [8] = test: Antihypertensive activity against DOCA-salt induced hypertension in albino rat assessed as reduction in systolic blood pressure at 10 mg/kg, po after 180 mins by tail-cuff method; format: functional; settings: Artery, 3 h; in short: as §1
Rattus norvegicus [9] = test: Antihypertensive activity against DOCA-salt induced hypertension in albino rat assessed as reduction in systolic blood pressure at 10 mg/kg, po after 120 mins by tail-cuff method; format: functional; settings: Artery, 2 h; in short: as §1
Rattus norvegicus [10] = test: Antihypertensive activity against DOCA-salt induced hypertension in albino rat assessed as reduction in systolic blood pressure at 10 mg/kg, po after 60 mins by tail-cuff method; format: functional; settings: Artery, 1 h; in short: as §1
Rattus norvegicus [11] = test: Antihypertensive activity against DOCA-salt induced hypertension in albino rat assessed as reduction in systolic blood pressure at 10 mg/kg, po after 30 mins by tail-cuff method; format: functional; settings: Artery, 0.5 h; in short: as §1
Rattus norvegicus [12] = test: Antihypertensive activity against DOCA-salt induced hypertension in albino rat assessed as reduction in systolic blood pressure at 10 mg/kg, po after 15 mins by tail-cuff method; format: functional; settings: Artery, 0.25 h; in short: as §1

| SMILES | Activity (Rattus norvegicus [1]) | inhibition in vivo at 10 mg/kg (Rattus norvegicus [2]) | inhibition in vivo at 10 mg/kg (Rattus norvegicus [3]) | inhibition in vivo at 10 mg/kg (Rattus norvegicus [4]) | inhibition in vivo at 10 mg/kg (Rattus norvegicus [5]) | inhibition in vivo at 10 mg/kg (Rattus norvegicus [6]) | inhibition in vivo at 10 mg/kg (Rattus norvegicus [7]) | inhibition in vivo at 10 mg/kg (Rattus norvegicus [8]) | inhibition in vivo at 10 mg/kg (Rattus norvegicus [9]) | inhibition in vivo at 10 mg/kg (Rattus norvegicus [10]) | inhibition in vivo at 10 mg/kg (Rattus norvegicus [11]) | inhibition in vivo at 10 mg/kg (Rattus norvegicus [12]) |
| --- | --- | --- | --- | --- | --- | --- | --- | --- | --- | --- | --- | --- |
| CC1=C(C(=O)Nc2ccc([N+](=O)[O-])cc2)C(c2ccc(Br)cc2)N=C(SCc2ccc(F)cc2)N1 (stereo not given) | Active | 22.6% | 27.3% | 32.3% | 38.7% | 34.4% | 27.2% | 17.5% | 12.9% | 9.7% | 5.2% | 2.6% |
| COc1ccc(C2N=C(SCc3ccc(Cl)cc3)NC(C)=C2C(=O)Nc2ccc(Br)cc2)cc1 (stereo not given) | Active | 20% | 23.7% | 30.3% | 39.2% | 37.9% | 29.2% | 22.7% | 16.5% | 12.3% | 7.2% | 3.1% |
| CC1=C(C(=O)Nc2ccc(Br)cc2)C(c2ccc(Cl)cc2Cl)N=C(SCc2ccc(Cl)cc2)N1 (stereo not given) | Active | 22.1% | 25.8% | 30.3% | 39.7% | 38.5% | 32.3% | 23.2% | 17.5% | 11.8% | 6.7% | 4.1% |
| CC1=C(C(=O)Nc2ccc(F)cc2)C(c2ccc([N+](=O)[O-])cc2)N=C(SCc2ccccc2)N1 (stereo not given) | Active | 21% | 27.3% | 32.3% | 38.7% | 38.5% | 32.3% | 23.7% | 18% | 12.3% | 7.2% | 3.1% |
| COc1ccc(C2N=C(SCc3ccccc3)NC(C)=C2C(=O)Nc2ccc(F)cc2)cc1OC (stereo not given) | Active | 1% | 1.5% | 3.1% | 3.6% | 7.2% | 11.8% | 12.9% | 8.8% | 6.2% | 3.6% | 1.5% |
| COC(=O)C1=C(C)NC(C)=C(C(=O)OC)C1c1ccccc1[N+](=O)[O-] [NIFEDIPINE] | Active | 16.9% | 18.6% | 24.1% | 38.1% | 32.3% | 25.6% | 17.5% | 11.3% | 7.7% | 3.1% | 1.5% |
| CC1=C(C(=O)Nc2ccc([N+](=O)[O-])cc2)C(c2cccc([N+](=O)[O-])c2)N=C(SCc2ccccc2Cl)N1 (stereo not given) | Active | 7.2% | 11.3% | 13.3% | 17.5% | 15.9% | 12.8% | 9.3% | 7.7% | 6.7% | 3.6% | 2.1% |
| COc1ccc(C2N=C(SCc3ccc(Cl)cc3)NC(C)=C2C(=O)Nc2ccc(F)cc2)cc1OC (stereo not given) | Active | 20% | 22.2% | 26.7% | 37.1% | 31.3% | 24.1% | 20.1% | 15.5% | 10.3% | 5.7% | 3.1% |
| COc1ccc(C2N=C(SCc3cccc(Cl)c3)NC(C)=C2C(=O)Nc2ccc(F)cc2)cc1OC (stereo not given) | Active | 13.3% | 15.5% | 17.4% | 20.1% | 16.4% | 14.9% | 13.4% | 10.8% | 8.2% | 5.2% | 2.1% |
| CC1=C(C(=O)Nc2ccc([N+](=O)[O-])cc2)C(c2ccc(Br)cc2)N=C(SCc2ccccc2Cl)N1 (stereo not given) | Active | 4.1% | 6.7% | 9.7% | 13.9% | 16.9% | 15.4% | 11.3% | 7.7% | 6.7% | 3.6% | 1.5% |
| CC1=C(C(=O)Nc2ccc(F)cc2)C(c2ccc([N+](=O)[O-])cc2)N=C(SCc2cccc(Cl)c2)N1 (stereo not given) | Active | 10.8% | 12.9% | 16.4% | 21.1% | 18.5% | 15.9% | 11.9% | 9.8% | 7.2% | 4.1% | 2.1% |
| CC1=C(C(=O)Nc2ccc(F)cc2)C(c2ccc([N+](=O)[O-])cc2)N=C(SCc2ccccc2Cl)N1 (stereo not given) | Active | 11.3% | 13.9% | 17.4% | 21.6% | 18.5% | 15.9% | 12.4% | 8.8% | 6.2% | 3.1% | 1.5% |
| COc1ccc(C2N=C(SCc3cccc(Cl)c3)NC(C)=C2C(=O)Nc2ccc(Br)cc2)cc1 (stereo not given) | Active | 22.6% | 26.8% | 32.8% | 39.7% | 39% | 33.8% | 27.3% | 21.1% | 15.4% | 7.7% | 3.1% |
| COc1ccc(C2N=C(SCc3ccccc3Cl)NC(C)=C2C(=O)Nc2ccc(Br)cc2)cc1 (stereo not given) | Active | 7.2% | 10.8% | 13.3% | 20.6% | 17.9% | 15.4% | 11.3% | 8.2% | 6.7% | 4.6% | 3.1% |
| COc1ccc(C2N=C(SCc3ccc(F)cc3)NC(C)=C2C(=O)Nc2ccc(F)cc2)cc1OC (stereo not given) | Active | 15.4% | 17% | 21% | 37.1% | 37.9% | 28.7% | 22.2% | 15.5% | 11.8% | 6.7% | 3.6% |
